According to paper PMC6935887 (Journal of Medicinal Chemistry, 2019):
Each block holds one molecule with its values, some of them ahead of it.

Key:
[1] = molecular target: T1, hCCR5 (Homo sapiens, UniProt P51681); experiment: Tango β-arrestin recruitment assay in U2OS-CCR5 cells; format: cell-based; settings: for Hill slope (nH): inhibition of CCL3-induced β-arrestin recruitment in U2OS-CCR5; for inhibition at 1 µM: read-out: inhibition at 1 μM (%), β-arrestin recruitment in U2OS-CCR5 by 1 μM compound, in the presence of an EC80 concentration of CCL3, negative = CCL3 stimulation
T1 sequence (P51681 whole entry): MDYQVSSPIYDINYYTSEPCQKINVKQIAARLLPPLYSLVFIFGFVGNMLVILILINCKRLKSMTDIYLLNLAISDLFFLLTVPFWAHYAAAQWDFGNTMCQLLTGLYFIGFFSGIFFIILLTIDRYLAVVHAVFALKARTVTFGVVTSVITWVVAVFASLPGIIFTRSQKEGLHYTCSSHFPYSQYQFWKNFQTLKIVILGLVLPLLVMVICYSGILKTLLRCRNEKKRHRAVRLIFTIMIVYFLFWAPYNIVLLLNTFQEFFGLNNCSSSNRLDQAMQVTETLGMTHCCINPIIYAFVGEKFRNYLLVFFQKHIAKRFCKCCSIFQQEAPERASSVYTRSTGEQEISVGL
Summary of the method: (§1)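 Tango bla U2OS cells (human CCR2b or CCR5) were trypsinized and seeded at 10 000 cells/well in FreeStyle medium. Agonist mode: CCL2 or CCL3 for 16 h, 37 °C, 5% CO2. Antagonist mode: 30 min room-temperature preincubation with increasing compound (≤0.5% DMSO final), then 16 h with EC80 CCL2 (5 nM, CCR2) or CCL3 (14 nM, CCR5). LiveBLAzer-FRET B/G substrate 2 h; excitation 400 nm, 460/535 nm emission ratio.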

[2] = test system: CCR2; settings: read-out: IC50 in CCR2 calcium flux assay; previously reported activity; cited from earlier work
[3] = molecular target: T2, hCCR2 (Homo sapiens, UniProt P41597); experiment: [3H]-CCR2-RA-[R] displacement binding assay on U2OS-CCR2b membranes; settings: for pKi ± SEM: displacement of ∼6 nM [3H]-CCR2-RA-[R] from U2OS cells stably expressing CCR2, 25 °C
T2 sequence (P41597 1-360 isoform P41597-2): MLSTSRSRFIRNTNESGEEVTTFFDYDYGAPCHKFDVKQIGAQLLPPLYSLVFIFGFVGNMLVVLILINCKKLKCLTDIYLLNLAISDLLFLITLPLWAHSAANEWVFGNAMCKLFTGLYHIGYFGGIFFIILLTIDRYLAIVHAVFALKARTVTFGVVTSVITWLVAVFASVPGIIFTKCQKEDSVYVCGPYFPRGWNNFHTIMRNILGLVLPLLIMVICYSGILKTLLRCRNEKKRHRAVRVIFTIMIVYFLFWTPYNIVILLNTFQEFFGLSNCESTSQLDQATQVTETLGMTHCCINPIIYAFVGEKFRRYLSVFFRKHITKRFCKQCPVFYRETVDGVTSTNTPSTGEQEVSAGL
Summary of the method: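 U2OS-CCR2b membranes (15–20 μg protein) were incubated with ~6 nM [3H]-CCR2-RA-[R] and at least 6 competitor concentrations. Buffer: 50 mM Tris-HCl, 5 mM MgCl2, 0.1% CHAPS, pH 7.4. Incubation 2 h at 25 °C. Rapid GF/B filtration, ten washes with ice-cold buffer (0.05% CHAPS), scintillation counting. Mean ± SEM of ≥3 experiments in duplicate.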

[4] = molecular target: T2, hCCR2; experiment: Tango β-arrestin recruitment assay in U2OS-CCR2 cells; format: cell-based; settings: inhibition of CCL2-induced β-arrestin recruitment in U2OS-CCR2
Summary of the method: as §1

[5] = molecular target: T2, hCCR2; experiment: CCL2-stimulated [35S]GTPγS binding assay on U2OS-CCR2 membranes; format: biochemical; settings: for decrease of basal [35S]GTPγS binding levels: 1 μM compound, in absence of CCL2, 0% = basal activity, 100% = 100 nM CCL2
Summary of the method: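 U2OS-CCR2b cells are grown in McCoy's 5A with 10% FCS, G418, hygromycin and zeocin, switching to dialyzed FCS before harvest. Membranes are prepared by scraping in PBS, homogenizing in ice-cold 50 mM Tris-HCl, 5 mM MgCl2, pH 7.4, ultracentrifuging (31 000 rpm, 20 min, 4 °C) twice, storing at −80 °C and measuring protein by BCA. Values come from nonlinear regression, ≥3 experiments in duplicate.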

[6] = molecular target: T1, hCCR5; experiment: CCL3-stimulated [35S]GTPγS binding assay on U2OS-CCR5 membranes; format: biochemical; settings: CCL3 alone, U2OS-CCR5, 25 °C
Summary of the method: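 Membranes from Tango U2OS cells stably expressing human CCR5 (10 μg, with 0.25 mg/mL saponin) were preincubated 30 min at 25 °C with 5 μM GDP and increasing CCL3. Then 0.3 nM [35S]GTPγS was added for 90 min at 25 °C. Stopped with ice-cold Tris/MgCl2, then GF/B filtration. Nonlinear regression.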

[7] = CCL2 alone, [35S]GTPγS binding, U2OS-CCR2, 25 °C

Hill slope (nH) [1]: −2.4
Molecule: CC(=O)C1=C(O)C(=O)N(c2ccc(Cl)cc2F)[C@@H]1C1CCCCC1 [CCR2-RA-[R], reference compound]

pKi ± SEM [3]: 8.76 ± 0.01
Molecule: O=c1c(Cc2cccc(Cl)c2)c(C2CC2)[nH]c2ncnn12 [Compound 6, 6-(3-Chlorobenzyl)-5-cyclopropyl[1,2,4]triazolo[1,5-a]pyrimidin-7(4H)-one]
IC50 [2]: ~20 nM

pKi ± SEM [3]: 8.46 ± 0.05
Molecule: Cc1nc2[nH]c(C3CC3)c(Cc3cccc(Cl)c3)c(=O)n2n1 [Compound 7, 6-(3-Chlorobenzyl)-5-cyclopropyl-2-methyl[1,2,4]triazolo[1,5-a]pyrimidin-7(4H)-one]

inhibition at 1 µM [1]: > 60% | pKi ± SEM [3]: 8.61 ± 0.03
Molecule: Cc1cccc(Cc2c(C3CC3)[nH]c3nc(N)nn3c2=O)c1 [Compound 13, 2-Amino-5-cyclopropyl-6-(3-methylbenzyl)[1,2,4]triazolo[1,5-a]pyrimidin-7(4H)-one]

inhibition at 1 µM [1]: < 45%
Molecule: Nc1nc2[nH]c(C3CC3)c(Cc3cccc(F)c3)c(=O)n2n1 [Compound 14, 2-Amino-5-cyclopropyl-6-(3-fluorobenzyl)[1,2,4]triazolo[1,5-a]pyrimidin-7(4H)-one]

pKi ± SEM [3]: 8.39 ± 0.03
Molecule: Nc1nc2[nH]c(C3CC3)c(Cc3ccc(F)cc3)c(=O)n2n1 [Compound 20, 2-Amino-5-cyclopropyl-6-(4-fluorobenzyl)[1,2,4]triazolo[1,5-a]pyrimidin-7(4H)-one]

pKi ± SEM [3]: 8.74 ± 0.05
Molecule: Nc1nc2[nH]c(C3CC3)c(Cc3ccc(Cl)cc3)c(=O)n2n1 [Compound 21, 2-Amino-6-(4-chlorobenzyl)-5-cyclopropyl[1,2,4]triazolo[1,5-a]pyrimidin-7(4H)-one]

fold increase in CCR5 potency compared to 8 [1]: 2 fold
Molecule: CC(C)c1[nH]c2nc(N)nn2c(=O)c1Cc1cccc(Cl)c1 [Compound 27, 2-Amino-6-(3-chlorobenzyl)-5-isopropyl[1,2,4]triazolo[1,5-a]pyrimidin-7(4H)-one]

inhibition at 1 µM [1]: > 60% | Ki [3]: 2 nM
Molecule: CCCCc1[nH]c2nc(N)nn2c(=O)c1Cc1cccc(Cl)c1 [Compound 28, 2-Amino-5-butyl-6-(3-chlorobenzyl)[1,2,4]triazolo[1,5-a]pyrimidin-7(4H)-one]

pKi ± SEM [3]: 8.14 ± 0.03
Molecule: CCCCCc1[nH]c2nc(N)nn2c(=O)c1Cc1cccc(Cl)c1 [Compound 30, 2-Amino-6-(3-chlorobenzyl)-5-pentyl[1,2,4]triazolo[1,5-a]pyrimidin-7(4H)-one]

fold increased affinity for CCR2 compared to 30 [3]: 4.5 fold
Molecule: Nc1nc2[nH]c(C3CCCC3)c(Cc3cccc(Cl)c3)c(=O)n2n1 [Compound 31, 2-Amino-6-(3-chlorobenzyl)-5-cyclopentyl[1,2,4]triazolo[1,5-a]pyrimidin-7(4H)-one]

fold increase in CCR5 potency compared to 37 [1]: ~2 fold
Molecule: CC(C)c1[nH]c2nc(N)nn2c(=O)c1Cc1ccc(Cl)c(Cl)c1 [Compound 38, 2-Amino-6-(3,4-dichlorobenzyl)-5-isopropyl[1,2,4]triazolo[1,5-a]pyrimidin-7(4H)-one]

inhibition at 1 µM [1]: ≤ 70%
Molecule: CC(C)c1[nH]c2nc(N)nn2c(=O)c1Cc1cc(Br)cc(Br)c1 [Compound 42, 2-Amino-6-(3,5-dibromobenzyl)-5-isopropyl[1,2,4]triazolo[1,5-a]pyrimidin 7(4H)-one]

Hill slope (nH) [1]: −1.1
Molecule: Cc1ccc(-c2ccc3c(c2)C=C(C(=O)Nc2ccc(C[N+](C)(C)C4CCOCC4)cc2)CCC3)cc1.[Cl-] [TAK-779, reference compound]

EC50 [5, 7]: 8 nM | Emax ± SEM (%) [5, 7]: 107 ± 2% | pEC50 ± SEM [5, 7]: 8.10 ± 0.06
Molecule: CCL2: human recombinant chemokine, endogenous agonist of CCR2

EC50 [6]: 4 nM | Emax ± SEM (%) [6]: 108 ± 2% | pEC50 ± SEM [6]: 8.42 ± 0.06 | pEC50 of β-arrestin recruitment ([1]; agonist, U2OS-CCR5): 8.3 ± 0.08 | pEC80 of β-arrestin recruitment ([1]; agonist, U2OS-CCR5): 7.9 ± 0.08 | EC50 ([1]; read-out: EC50 of β-arrestin recruitment, agonist, U2OS-CCR5): 6 nM
Molecule: CCL3: human recombinant chemokine, endogenous agonist of CCR5

The remaining lines, values behind:

Molecule: Nc1nc2[nH]c(C3CC3)c(Cc3ccccc3)c(=O)n2n1 [Compound 9, 2-Amino-6-benzyl-5-cyclopropyl[1,2,4]triazolo[1,5-a]pyrimidin-7(4H)-one]
fold decrease in affinity for CCR2 compared to 8 [3]: 5 fold

Molecule: COc1ccccc1Cc1c(C2CC2)[nH]c2nc(N)nn2c1=O [Compound 12, 2-Amino-5-cyclopropyl-6-(2-methoxybenzyl)[1,2,4]triazolo[1,5-a]pyrimidin-7(4H)-one]
inhibition at 1 µM [1]: -20%

Molecule: COc1cccc(Cc2c(C3CC3)[nH]c3nc(N)nn3c2=O)c1 [Compound 17, 2-Amino-5-cyclopropyl-6-(3-methoxybenzyl)[1,2,4]triazolo[1,5-a]pyrimidin-7(4H)-one]
inhibition at 1 µM [1]: -27% | pKi ± SEM [3]: 7.89 ± 0.07

Molecule: Cc1ccc(Cc2c(C3CC3)[nH]c3nc(N)nn3c2=O)cc1 [Compound 19, 2-Amino-5-cyclopropyl-6-(4-methylbenzyl)[1,2,4]triazolo[1,5-a]pyrimidin-7(4H)-one]
inhibition at 1 µM [1]: -57% | Ki [3]: 3 nM | pKi ± SEM [3]: 8.46 ± 0.03

Molecule: COc1ccc(Cc2c(C3CC3)[nH]c3nc(N)nn3c2=O)cc1 [Compound 23, 2-Amino-5-cyclopropyl-6-(4-methoxybenzyl)[1,2,4]triazolo[1,5-a]pyrimidin-7(4H)-one]
inhibition at 1 µM [1]: -28%

Molecule: Cc1[nH]c2nc(N)nn2c(=O)c1Cc1cccc(Cl)c1 [Compound 24, 2-Amino-6-(3-chlorobenzyl)-5-methyl[1,2,4]triazolo[1,5-a]pyrimidin-7(4H)-one]
inhibition at 1 µM [1]: -35%

Molecule: CCCc1[nH]c2nc(N)nn2c(=O)c1Cc1cccc(Cl)c1 [Compound 26, 2-Amino-6-(3-chlorobenzyl)-5-propyl[1,2,4]triazolo[1,5-a]pyrimidin-7(4H)-one]
inhibition at 1 µM [1]: > 60% | Ki [3]: ~4 nM

Molecule: CCCCCCc1[nH]c2nc(N)nn2c(=O)c1Cc1cccc(Cl)c1 [Compound 32, 2-Amino-6-(3-chlorobenzyl)-5-hexyl[1,2,4]triazolo[1,5-a]pyrimidin-7(4H)-one]
inhibition at 1 µM [1]: -63%

Molecule: Nc1nc2[nH]c(-c3ccccc3)c(Cc3cccc(Cl)c3)c(=O)n2n1 [Compound 34, 2-Amino-6-(3-chlorobenzyl)-5-phenyl[1,2,4]triazolo[1,5-a]pyrimidin-7(4H)-one]
inhibition at 1 µM [1]: -41% | fold decrease in affinity for CCR2 compared to 8 [3]: 20 fold

Molecule: Cc1ccc(-c2[nH]c3nc(N)nn3c(=O)c2Cc2cccc(Cl)c2)cc1 [Compound 35, 2-Amino-6-(3-chlorobenzyl)-5-(p-tolyl)[1,2,4]triazolo[1,5-a]pyrimidin-7(4H)-one]
inhibition at 1 µM [1]: -13% | fold decrease in affinity for CCR2 compared to 8 [3]: 122 fold

Molecule: Nc1nc2[nH]c(CCc3ccccc3)c(Cc3cccc(Cl)c3)c(=O)n2n1 [Compound 36, 2-Amino-6-(3-chlorobenzyl)-5-phenethyl[1,2,4]triazolo[1,5-a]pyrimidin-7(4H)-one]
inhibition at 1 µM [1]: -42% | fold decrease in affinity for CCR2 compared to 8 [3]: 40 fold

Molecule: CC(C)c1[nH]c2nc(N)nn2c(=O)c1Cc1cccc(Cl)c1Cl [Compound 39, 2-Amino-6-(2,3-dichlorobenzyl)-5-isopropyl[1,2,4]triazolo[1,5-a]pyrimidin-7(4H)-one]
Hill slope (nH) [4]: −2.5 | Hill slope (nH) [1]: −3.7 | decrease of basal [35S]GTPγS binding levels [5]: 7–8%

Molecule: CC(C)c1[nH]c2nc(N)nn2c(=O)c1Cc1ccc(Cl)c(Br)c1 [Compound 43, 2-Amino-6-(3-bromo-4-chloro-benzyl)-5-isopropyl[1,2,4]triazolo[1,5-a]pyrimidin-7(4H)-one]
Hill slope (nH) [4]: −3.4 | Hill slope (nH) [1]: −4.4 | decrease of basal [35S]GTPγS binding levels [5]: 7–8%
